Data published in ChEMBL document CHEMBL1123566, “Synthesis and cardiac electrophysiological activity of 2- and 3-[(substituted phenyl)alkyl]quinuclidines. Structure-activity relationships” (1987).
Values joined by “and” are separate entries in the source; they are usually repeats but may differ in a detail not shown here. Equal entries are not always repeated.

Columns and labels:
Canis familiaris [1] = species on record: Canis familiaris; assay: In vitro electrophysiological evaluation in canine cardiac occurred is 100 uM.; assay type: functional; conditions: Canis lupus familiaris; Heart
Canis familiaris [2] = species on record: Canis familiaris; assay: In vitro electrophysiological activity in canine cardiac occurred is 10 uM.; assay type: functional, Canis lupus familiaris, Heart
Canis familiaris [3] = assay: Conduction time was determined by intraduodenal administration of 3 mg/kg (low dose) of compound in anesthetized dogs. Value was reported for experiment 2; assay type: functional, Canis lupus familiaris
How it was run: (§1)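 Anesthetized dogs; compound given intraduodenally, generally as two doses, the second a cumulative (high) dose. LV functional refractory period and conduction time measured 15, 30 and 45 min after dosing; heart rate and blood pressure measured during nonpacing intervals. Values are % change from control, given per individual animal. Active if FRP or CT prolonged by ≥12%.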

Canis familiaris [4] = assay: Heart rate was determined by intraduodenal administration of two dosages of 30 mg/kg of compound in anesthetized dogs. Value was reported for experiment 1; assay type: functional, Canis lupus familiaris; how it was run: as §1
Canis familiaris [5] = assay: Mean arterial blood pressure was determined by intraduodenal administration of two dosages of 3 mg/kg of compound in anesthetized dogs. Value was reported for experiment 2; assay type: functional, Canis lupus familiaris
Canis familiaris [6] = assay: Mean arterial blood pressure was determined by intraduodenal administration of two dosages of 30 mg/kg of compound in anesthetized dogs. Value was reported for experiment 1; assay type: functional, Canis lupus familiaris
How it was run: (§2)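 Anesthetized dogs received two intraduodenal doses, the second cumulative (low dose/high dose). Left ventricular FRP and CT were measured 15, 30 and 45 min after dosing. Heart rate and mean blood pressure were taken during nonpacing intervals. Values are percent change from control. The vehicle was 5% dextrose in water/tragacanth. Activity was defined as ≥12% prolongation of FRP or CT.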

Canis familiaris [7] = assay: Left ventricular refractory period was determined by intraduodenal administration of 30 mg/kg (high dose) of compound in anesthetized dogs. Value was reported for experiment 1; assay type: functional, Canis lupus familiaris, Cardiac ventricle; how it was run: as §2
Canis familiaris [8] = assay: Heart rate was determined by intraduodenal administration of two dosages of 10 mg/kg of compound in anesthetized dogs. Value was reported for experiment 1; assay type: functional, Canis lupus familiaris; how it was run: as §1
Canis familiaris [9] = species on record: Canis familiaris; assay: In vitro electrophysiological evaluation in canine cardiac ventricular muscle reported as % change for the functional refractory period (FRP) at 10 uM at concentration range of 0.1-10 uM; design: species or system Canis lupus familiaris, Muscle tissue
How it was run: (§3)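 Canine right ventricle and papillary muscle strips in oxygenated Tyrode's solution, fitted with stimulating and recording electrodes. The extra-stimulus conduction-interval method was adapted for in vitro use. FRP and CT were read from a conduction-interval curve before and after various compound concentrations, and expressed as percent change from control. Compounds were taken from 10 mM deionized-water stock into Tyrode's. Each strip was used once as its own control.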

Canis familiaris [10] = assay: Heart rate was determined by intraduodenal administration of two dosages of 10 mg/kg of compound in anesthetized dogs. Value was reported for experiment 2; assay type: functional, Canis lupus familiaris; how it was run: as §1
Canis familiaris [11] = species on record: Canis familiaris; assay: In vitro electrophysiological activity in canine cardiac occurred is 100 uM.; assay type: functional, Canis lupus familiaris, Heart
Canis familiaris [12] = assay: Mean arterial blood pressure was determined by intraduodenal administration of two dosages of 10 mg/kg of compound in anesthetized dogs. Value was reported for experiment 2; assay type: functional, Canis lupus familiaris; how it was run: as §2
Canis familiaris [13] = assay: Conduction time was determined by intraduodenal administration of 10 mg/kg (low dose) of compound in anesthetized dogs. Value was reported for experiment 1; assay type: functional, Canis lupus familiaris; how it was run: as §1
Canis familiaris [14] = assay: Left ventricular refractory period was determined by intraduodenal administration of 10 mg/kg (low dose) of compound in anesthetized dogs. Value was reported for experiment 1; assay type: functional, Canis lupus familiaris, Cardiac ventricle; how it was run: as §2
Canis familiaris [15] = species on record: Canis familiaris; assay: In vitro electrophysiological evaluation in canine cardiac ventricular muscle reported as maximum % change for conduction time(CT) at 0.1-10 uM concentration range; Minimal (<10% decrease or increase in CT).; assay type: functional, Canis lupus familiaris, Muscle tissue; how it was run: as §3
Canis familiaris [16] = species on record: Canis familiaris; assay: In vitro electrophysiological evaluation in canine cardiac ventricular muscle reported as % change for conduction time(CT) at 10 uM at 0.1-10 uM concentration range; Minimal (<10% decrease or increase in CT).; assay type: functional, Canis lupus familiaris, Muscle tissue
Canis familiaris [17] = species on record: Canis familiaris; assay: In vitro electrophysiological evaluation in canine cardiac Purkinje fibres reported as percent change Vmax at 10 uM at concentration range of 0.1-100 uM; Minimal (<10% decrease or increase in Vmax).; assay type: functional, organism-based; conditions: Canis lupus familiaris, Purkinje fiber
How it was run: (§4)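 Canine cardiac Purkinje fibres, intracellular microelectrode recording, paced at a basic cycle length of 1 s. APD95 and Vmax read simultaneously. Compound: 10 mM stock in deionized water, diluted into Tyrode's solution, tested over the stated concentration range. Each fibre used once as its own control. Result is % change from control, given at 10 µM or as the maximum with its concentration. M = <10% decrease or an increase in Vmax.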

Canis familiaris [18] = species on record: Canis familiaris; assay: In vitro electrophysiological evaluation in canine cardiac Purkinje fibres reported as percent change Vmax at 10 uM at concentration range of 0.1-100 uM.; assay type: functional, organism-based; conditions: Canis lupus familiaris, Purkinje fiber; how it was run: as §4
Canis familiaris [19] = species on record: Canis familiaris; assay: In vitro electrophysiological evaluation in canine cardiac Purkinje fibres reported as maximum percent change Vmax concentration range of 0.1-100 uM; conduction block; assay type: functional; conditions: Canis lupus familiaris; Purkinje fiber; how it was run: as §4
Canis familiaris [20] = assay: Left ventricular refractory period was determined by intraduodenal administration of 10 mg/kg (high dose) of compound in anesthetized dogs. Value was reported for experiment 2; assay type: functional, Canis lupus familiaris, Cardiac ventricle; how it was run: as §2
Canis familiaris [21] = species on record: Canis familiaris; assay: In vitro electrophysiological evaluation in canine cardiac Purkinje fibres reported as maximum percent change Vmax concentration range of 0.1-10 uM; Minimal (<10% decrease or increase in Vmax).; assay type: functional; conditions: Canis lupus familiaris; Purkinje fiber; how it was run: as §4
Canis familiaris [22] = assay: Mean arterial blood pressure was determined by intraduodenal administration of two dosages of 10 mg/kg of compound in anesthetized dogs. Value was reported for experiment 1; assay type: functional, Canis lupus familiaris; how it was run: as §2
Canis familiaris [23] = assay: Left ventricular refractory period was determined by intraduodenal administration of 3 mg/kg (low dose) of compound in anesthetized dogs. Value was reported for experiment 2; assay type: functional, Canis lupus familiaris, Cardiac ventricle; how it was run: as §2
Canis familiaris [24] = species on record: Canis familiaris; assay: In vitro electrophysiological evaluation in canine cardiac ventricular muscle reported as maximum % change for functional refractory period (FRP) at 0.1-10 uM concentration range; concentration at which it occurred is 10 uM.; design: species or system Canis lupus familiaris, Muscle tissue; how it was run: as §3
Canis familiaris [25] = assay: Conduction time was determined by intraduodenal administration of 10 mg/kg (high dose) of compound in anesthetized dogs. Value was reported for experiment 2; assay type: functional, Canis lupus familiaris; how it was run: as §1
Canis familiaris [26] = assay: Heart rate was determined by intraduodenal administration of two dosages of 3 mg/kg of compound in anesthetized dogs. Value was reported for experiment 2; assay type: functional, Canis lupus familiaris; how it was run: as §1
Canis familiaris [27] = species on record: Canis familiaris; assay: In vitro electrophysiological evaluation in canine cardiac Purkinje fibres reported as percent change Vmax at 10 uM at concentration range of 0.1-10 uM; Minimal (<10% decrease or increase in Vmax).; assay type: functional; conditions: Canis lupus familiaris, Purkinje fiber; how it was run: as §4
Canis familiaris [28] = species on record: Canis familiaris; assay: In vitro electrophysiological evaluation in canine cardiac Purkinje fibres reported as % change for action potential duration at a concentration of 10 uM; assay type: functional, Canis lupus familiaris, Purkinje fiber; how it was run: as §4
Canis familiaris [29] = assay: Conduction time was determined by intraduodenal administration of 30 mg/kg (high dose) of compound in anesthetized dogs. Value was reported for experiment 1; assay type: functional, Canis lupus familiaris; how it was run: as §1

Cl.O=C1C2CCN(CC2)C1CCCc1ccc(Cl)cc1 (centres undefined)
Vmax (Canis familiaris [1]): -12%
APD95 (Canis familiaris [2]): 6%
CT (Canis familiaris [3]): 3%
HR (Canis familiaris [4]): -31%
Mean blood pressure (Canis familiaris [5]): 20%
Mean blood pressure (Canis familiaris [6]): 5%
LV FRP (Canis familiaris [7]): 19%
HR (Canis familiaris [8]): -17%
FRP (Canis familiaris [9]): 39% and 23%
HR (Canis familiaris [10]): -14%
APD95 (Canis familiaris [11]): -11% and -18%
Mean blood pressure (Canis familiaris [12]): 24%
CT (Canis familiaris [13]): 0%
LV FRP (Canis familiaris [14]): 15%
CT (Canis familiaris [15]): <10%
CT (Canis familiaris [16]): <10%
Vmax (Canis familiaris [17]): < 10%
Vmax (Canis familiaris [18]): -41%
Vmax (Canis familiaris [19]): < 10%
LV FRP (Canis familiaris [20]): 9%
Vmax (Canis familiaris [21]): < 10%
Mean blood pressure (Canis familiaris [22]): -4%
LV FRP (Canis familiaris [23]): 5%
FRP (Canis familiaris [24]): 39% and 23%
CT (Canis familiaris [25]): 13%
HR (Canis familiaris [26]): -2%
Vmax (Canis familiaris [27]): < 10%
APD95 (Canis familiaris [28]): 6%
CT (Canis familiaris [29]): 2%
